Results published in ChEMBL document CHEMBL1158343, “Synthesis, antimicrobial and antiviral evaluation of substituted imidazole derivatives” (Eur J Med Chem, 2009).
Values after ≈ are worked out from the molar mass of the structure shown.

Legend:
Staphylococcus aureus = test: Antimicrobial activity against Staphylococcus aureus after 24 hrs by tube dilution method; assay type: functional
How it was run: (§1)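 Tube dilution in DMSO (stock 100 mg/ml) with serial dilutions; incubation 37 °C for 48 h for C. albicans (other organisms' times truncated in text). MIC read as lowest concentration inhibiting visible growth. Norfloxacin (bacteria) and fluconazole (fungi) as reference drugs.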

Bacillus subtilis = test: Antimicrobial activity against Bacillus subtilis after 24 hrs by tube dilution method; assay type: functional; how it was run: as §1
Escherichia coli = test: Antimicrobial activity against Escherichia coli after 24 hrs by tube dilution method; assay type: functional; how it was run: as §1
Aspergillus niger = test: Antimicrobial activity against Aspergillus niger after 7 days by tube dilution method; assay type: functional; details: 168 h; how it was run: as §1
Candida albicans = test: Antimicrobial activity against Candida albicans after 48 hrs by tube dilution method; assay type: functional; how it was run: as §1
[1] = Cytotoxicity against human HEL cells assessed as alteration in cell morphology; assay type: cell-based
How it was run: (§2)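 Uninfected cell cultures tested in parallel with the CPE-reduction antiviral assay; cells grown to confluency, then serial compound dilutions added and incubated at 37 °C (3 days in the parallel antiviral set-up). Read-out is microscopic examination of morphology; value is the minimum cytotoxic concentration, the lowest causing a microscopically detectable alteration of normal cell morphology.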

Human alphaherpesvirus 2 = test: Antiviral activity against HSV2 G infected in human HEL cells assessed as reduction in virus-induced cytopathogenicity after 3 days; assay type: functional, organism-based; details: Human alphaherpesvirus 2, strain G, 72 h
[2] = tested on: Vesicular stomatitis virus; test: Antiviral activity against VSV infected in human HEL cells assessed as reduction in virus-induced cytopathogenicity after 3 days; assay type: functional, organism-based; details: 72 h
Human alphaherpesvirus 1 [3] = test: Antiviral activity against thymidine kinase-deficient acyclovir-resistant HSV1 KOS infected in human HEL cells assessed as reduction in virus-induced cytopathogenicity after 3 days; assay type: functional, organism-based; details: Human alphaherpesvirus 1, KOS, 72 h
[4] = Cytotoxicity against human HeLa cells assessed as alteration in cell morphology; assay type: cell-based; how it was run: as §2
[5] = tested on: Vesicular stomatitis virus; test: Antiviral activity against VSV infected in human HeLa cells assessed as reduction in virus-induced cytopathogenicity after 3 days; assay type: functional, organism-based; details: 72 h
Coxsackievirus B4 [6] = test: Antiviral activity against Coxsackievirus B4 infected in human HeLa cells assessed as reduction in virus-induced cytopathogenicity after 3 days; assay type: functional, organism-based; details: Enterovirus B, 72 h
[7] = tested on: Respiratory syncytial virus; test: Antiviral activity against RSV infected in human HeLa cells assessed as reduction in virus-induced cytopathogenicity after 3 days; assay type: functional, organism-based; details: 72 h
[8] = Cytotoxicity against african green monkey Vero cells assessed as alteration in cell morphology; assay type: cell-based; details: chlorocebus sabaeus; how it was run: as §2
Human respirovirus 3 = test: Antiviral activity against Parainfluenza-3 virus infected in african green monkey Vero cells assessed as reduction in virus-induced cytopathogenicity after 3 days; assay type: functional, organism-based; details: Human respirovirus 3, Vero, 72 h
[9] = tested on: Mammalian orthoreovirus 1; test: Antiviral activity against Reovirus 1 infected in african green monkey Vero cells assessed as reduction in virus-induced cytopathogenicity after 3 days; assay type: functional, organism-based; details: Mammalian orthoreovirus 1, Vero, 72 h
Sindbis virus = test: Antiviral activity against Sindbis virus infected in african green monkey Vero cells assessed as reduction in virus-induced cytopathogenicity after 3 days; assay type: functional, organism-based; details: 72 h
Coxsackievirus B4 [10] = test: Antiviral activity against Coxsackievirus B4 infected in african green monkey Vero cells assessed as reduction in virus-induced cytopathogenicity after 3 days; assay type: functional, organism-based; details: Enterovirus B, 72 h
Punta Toro virus = test: Antiviral activity against Punta Toro virus infected in african green monkey Vero cells assessed as reduction in virus-induced cytopathogenicity after 3 days; assay type: functional, organism-based; details: 72 h
Human alphaherpesvirus 1 [11] = test: Antiviral activity against HSV1 KOS infected in human HEL cells assessed as reduction in virus-induced cytopathogenicity after 3 days; assay type: functional, organism-based; details: Human alphaherpesvirus 1, KOS, 72 h

For `O=[N+]([O-])c1cccc(-c2ncc[nH]2)c1`, the MBC (Staphylococcus aureus) was 33 µM (≈ 6.24 µg/mL), the MIC (Staphylococcus aureus) was 4 µM (≈ 0.757 µg/mL) and the MBC (Bacillus subtilis) was 33 µM (≈ 6.24 µg/mL). It also gave an MIC (Bacillus subtilis) of 4 µM (≈ 0.757 µg/mL), an MBC (Escherichia coli) of 33 µM (≈ 6.24 µg/mL) and an MIC (Escherichia coli) of 4 µM (≈ 0.757 µg/mL). For the same compound, the MFC (Aspergillus niger) was 264 µM (≈ 49.9 µg/mL), the MIC (Aspergillus niger) was 33 µM (≈ 6.24 µg/mL) and the MFC (Candida albicans) was 264 µM (≈ 49.9 µg/mL). For the same compound, the MIC (Candida albicans) was 33 µM (≈ 6.24 µg/mL).
`OC(Cn1cncn1)(Cn1cncn1)c1ccc(F)cc1F` [FLUCONAZOLE] showed an MFC (Aspergillus niger) of 40 µM (≈ 12.3 µg/mL), an MIC (Aspergillus niger) of 1 µM (≈ 0.306 µg/mL) and an MFC (Candida albicans) of 40 µM (≈ 12.3 µg/mL). The MIC (Candida albicans) was 1 µM (≈ 0.306 µg/mL).
Compound `Clc1ccccc1-c1ncc[nH]1` has an MBC (Staphylococcus aureus) of 561 µM (≈ 100 µg/mL), an MIC (Staphylococcus aureus) of 35 µM (≈ 6.25 µg/mL) and an MBC (Bacillus subtilis) of 561 µM (≈ 100 µg/mL). For the same compound, the MIC (Bacillus subtilis) was 702 µM (≈ 125 µg/mL), the MBC (Escherichia coli) was 561 µM (≈ 100 µg/mL) and the MIC (Escherichia coli) was 702 µM (≈ 125 µg/mL). The MFC (Aspergillus niger) was 280 µM (≈ 50 µg/mL), the MIC (Aspergillus niger) was 35 µM (≈ 6.25 µg/mL) and the MFC (Candida albicans) was 561 µM (≈ 100 µg/mL). The MIC (Candida albicans) was 702 µM (≈ 125 µg/mL).
`Brc1ccc(-c2ncc[nH]2)cc1` showed an MBC (Staphylococcus aureus) of 28 µM (≈ 6.25 µg/mL), an MIC (Staphylococcus aureus) of 3 µM (≈ 0.669 µg/mL) and an MBC (Bacillus subtilis) of 28 µM (≈ 6.25 µg/mL). For the same compound, the MIC (Bacillus subtilis) was 3 µM (≈ 0.669 µg/mL), the MBC (Escherichia coli) was 28 µM (≈ 6.25 µg/mL) and the MIC (Escherichia coli) was 3 µM (≈ 0.669 µg/mL). For the same compound, the MFC (Aspergillus niger) was 112 µM (≈ 25 µg/mL), the MIC (Aspergillus niger) was 14 µM (≈ 3.12 µg/mL) and the MFC (Candida albicans) was 224 µM (≈ 50 µg/mL). It also gave an MIC (Candida albicans) of 28 µM (≈ 6.25 µg/mL).
`Nc1ccn(C[C@@H](CO)OCP(=O)(O)O)c(=O)n1.O.O` [CIDOFOVIR] gave an MCC [1] greater than 250 µg/mL, an EC50 (Human alphaherpesvirus 2) of 2 mg/L and an EC50 [2] greater than 250 mg/L. It also gave an EC50 (Human alphaherpesvirus 1 [3]) of 2 mg/L.
`CCn1cc(C(=O)O)c(=O)c2cc(F)c(N3CCNCC3)cc21` [NORFLOXACIN] gave an MBC (Staphylococcus aureus) of 19 µM (≈ 6.07 µg/mL), an MIC (Staphylococcus aureus) of 2 µM (≈ 0.639 µg/mL) and an MBC (Bacillus subtilis) of 19 µM (≈ 6.07 µg/mL). It also gave an MIC (Bacillus subtilis) of 2 µM (≈ 0.639 µg/mL), an MBC (Escherichia coli) of 19 µM (≈ 6.07 µg/mL) and an MIC (Escherichia coli) of 2 µM (≈ 0.639 µg/mL).
With `COc1ccc(-c2ncc[nH]2)cc1` the MBC (Staphylococcus aureus) was 32 µM (≈ 5.57 µg/mL), the MIC (Staphylococcus aureus) was 4 µM (≈ 0.697 µg/mL) and the MBC (Bacillus subtilis) was 32 µM (≈ 5.57 µg/mL). The MIC (Bacillus subtilis) was 4 µM (≈ 0.697 µg/mL), the MBC (Escherichia coli) was 263 µM (≈ 45.8 µg/mL) and the MIC (Escherichia coli) was 32 µM (≈ 5.57 µg/mL). The MFC (Aspergillus niger) was 526 µM (≈ 91.6 µg/mL), the MIC (Aspergillus niger) was 65 µM (≈ 11.3 µg/mL) and the MFC (Candida albicans) was 526 µM (≈ 91.6 µg/mL). It also gave an MIC (Candida albicans) of 65 µM (≈ 11.3 µg/mL).
Compound `Nc1ncnc2c1ncn2C[C@H](O)CO` [(S)-DHPA] has an MCC [4] greater than 250 µg/mL, an EC50 [5] greater than 250 mg/L and an EC50 (Coxsackievirus B4 [6]) greater than 250 mg/L. The EC50 [7] was greater than 250 mg/L, the MCC [8] was greater than 250 µg/mL and the EC50 (Human respirovirus 3) was greater than 250 mg/L. For the same compound, the EC50 [9] was greater than 250 mg/L, the EC50 (Sindbis virus) was greater than 250 mg/L and the EC50 (Coxsackievirus B4 [10]) was greater than 250 mg/L. The EC50 (Punta Toro virus) was greater than 250 mg/L.
`Clc1cccc(-c2ncc[nH]2)c1` gave an MBC (Staphylococcus aureus) of 35 µM (≈ 6.25 µg/mL), an MIC (Staphylococcus aureus) of 4 µM (≈ 0.714 µg/mL) and an MBC (Bacillus subtilis) of 140 µM (≈ 25 µg/mL). It also gave an MIC (Bacillus subtilis) of 17 µM (≈ 3.04 µg/mL), an MBC (Escherichia coli) of 561 µM (≈ 100 µg/mL) and an MIC (Escherichia coli) of 702 µM (≈ 125 µg/mL). It also gave an MFC (Aspergillus niger) of 280 µM (≈ 50 µg/mL), an MIC (Aspergillus niger) of 35 µM (≈ 6.25 µg/mL) and an MFC (Candida albicans) of 280 µM (≈ 50 µg/mL). For the same compound, the MIC (Candida albicans) was 35 µM (≈ 6.25 µg/mL).
For `O=[N+]([O-])c1ccccc1-c1ncc[nH]1`, the MBC (Staphylococcus aureus) was 33 µM (≈ 6.24 µg/mL), the MIC (Staphylococcus aureus) was 4 µM (≈ 0.757 µg/mL) and the MBC (Bacillus subtilis) was 33 µM (≈ 6.24 µg/mL). It also gave an MIC (Bacillus subtilis) of 4 µM (≈ 0.757 µg/mL), an MBC (Escherichia coli) of 33 µM (≈ 6.24 µg/mL) and an MIC (Escherichia coli) of 4 µM (≈ 0.757 µg/mL). For the same compound, the MFC (Aspergillus niger) was 264 µM (≈ 49.9 µg/mL), the MIC (Aspergillus niger) was 33 µM (≈ 6.24 µg/mL) and the MFC (Candida albicans) was 264 µM (≈ 49.9 µg/mL). For the same compound, the MIC (Candida albicans) was 33 µM (≈ 6.24 µg/mL).
With `O=c1[nH]c(=O)n([C@H]2C[C@H](O)[C@@H](CO)O2)cc1/C=C/Br` [BRIVUDINE] the MCC [1] was greater than 250 µg/mL, the EC50 (Human alphaherpesvirus 1 [11]) was 0.04 mg/L (≈ 0.12 µM) and the EC50 (Human alphaherpesvirus 2) was 29 mg/L (≈ 87.1 µM). For the same compound, the EC50 [2] was greater than 250 mg/L and the EC50 (Human alphaherpesvirus 1 [3]) was 96 mg/L (≈ 288 µM).
In the case of `c1ccc(-c2ncc[nH]2)cc1` [2-PHENYLIMIDAZOLE], the MBC (Staphylococcus aureus) is reported as 43 µM (≈ 6.2 µg/mL), the MIC (Staphylococcus aureus) is reported as 5 µM (≈ 0.721 µg/mL) and the MBC (Bacillus subtilis) is reported as 43 µM (≈ 6.2 µg/mL). The MIC (Bacillus subtilis) was 5 µM (≈ 0.721 µg/mL), the MBC (Escherichia coli) was 43 µM (≈ 6.2 µg/mL) and the MIC (Escherichia coli) was 5 µM (≈ 0.721 µg/mL). It also gave an MFC (Aspergillus niger) of 694 µM (≈ 100 µg/mL), an MIC (Aspergillus niger) of 86 µM (≈ 12.4 µg/mL) and an MFC (Candida albicans) of 347 µM (≈ 50 µg/mL). It also gave an MIC (Candida albicans) of 43 µM (≈ 6.2 µg/mL).
